Source: ChEMBL document CHEMBL4261567, “Phenylethynyl-substituted Heterocycles Inhibit Cyclin D1 and Induce the Expression of Cyclin-dependent Kinase Inhibitor p21Wif1/Cip1 in Colorectal Cancer Cells” (Medchemcomm, 2018)
Activity calls are given as the source filed them. The rule behind the calls is not given here.

What was measured:
[1] = molecular target: G1/S-specific cyclin-D1 (Homo sapiens) (UniProt P24385); test: Inhibition of cyclin D1 in human LS174T cells assessed as reduction in protein level at 300 nM by Western blot analysis; type: cell-based
Sequence of G1/S-specific cyclin-D1 (Homo sapiens) (P24385 whole entry): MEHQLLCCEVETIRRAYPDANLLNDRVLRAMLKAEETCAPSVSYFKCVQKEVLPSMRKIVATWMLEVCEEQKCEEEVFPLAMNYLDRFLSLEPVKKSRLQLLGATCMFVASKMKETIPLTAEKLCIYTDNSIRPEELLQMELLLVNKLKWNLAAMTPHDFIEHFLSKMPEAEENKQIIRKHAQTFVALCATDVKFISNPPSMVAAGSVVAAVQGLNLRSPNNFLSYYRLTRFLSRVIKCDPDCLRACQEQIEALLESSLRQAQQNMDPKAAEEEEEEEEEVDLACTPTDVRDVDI
Outline: (§1)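 LS174T cells were treated at 300 nM. Lysates were western blotted with antibodies to cyclin D1 and p21Wif1/Cip1, using β-tubulin as the loading control.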

[2] = molecular target: G1/S-specific cyclin-D1 (Homo sapiens) (UniProt P24385); test: Inhibition of cyclin D1 in human LS174T cells assessed as induction of p21 waf1/cip1 expression at 300 nM by Western blot analysis; type: cell-based; outline: as §1
LS174T [3] = test: Antiproliferative activity against human LS174T cells assessed as inhibition of cell proliferation after 4 days by Vi-Cell cell viability analyzer based method; type: functional; conditions: 96 h
Outline: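 LS174T cells in RPMI or DMEM with 5% or 10% FBS plus 1% penicillin/streptomycin were seeded at 3 × 10^4 cells per well. They were treated with DMSO or a range of compound concentrations, and cell number and viability were counted on a Vi-Cell analyzer after 4 days. IC50 was fitted from the dose-response curve.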

LS174T [4] = test: Antiproliferative activity against human LS174T cells assessed as inhibition of cell proliferation at 10 uM after 4 days by Vi-Cell cell viability analyzer based method relative to control; type: functional; conditions: 96 h
Outline: (§2)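 Cells (colon LS174T, HT-29, Caco2; lung epithelial BEAS-2B; fibroblast HEL 299) were kept in RPMI or DMEM with 5% or 10% FBS plus 1% penicillin/streptomycin. 3 × 10^4 cells per well were exposed to DMSO or compound. After 4 days, cell number and viability were counted on a Vi-Cell analyzer. Results are given as percent inhibition of proliferation at the stated concentration.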

LS174T [5] = test: Antiproliferative activity against human LS174T cells assessed as inhibition of cell proliferation at 1 uM after 4 days by Vi-Cell cell viability analyzer based method relative to control; type: functional; conditions: 96 h; outline: as §2
LS174T [6] = test: Antiproliferative activity against human LS174T cells assessed as inhibition of cell proliferation at 100 nM after 4 days by Vi-Cell cell viability analyzer based method relative to control; type: functional; conditions: 96 h; outline: as §2
Caco-2 [7] = test: Antiproliferative activity against human Caco2 cells assessed as inhibition of cell proliferation at 1 uM after 4 days by Vi-Cell cell viability analyzer based method relative to control; type: functional; conditions: Caco-2, 96 h; outline: as §2
LS174T [8] = test: Antiproliferative activity against human LS174T cells assessed as inhibition of cell proliferation at 30 nM after 4 days by Vi-Cell cell viability analyzer based method relative to control; type: functional; conditions: 96 h; outline: as §2
[9] = Cytotoxicity against human BEAS2B cells assessed as inhibition of cell proliferation at 1 uM after 4 days by Vi-Cell cell viability analyzer based method relative to control; set-up: species or system BEAS-2B; outline: as §2
HT-29 [10] = test: Antiproliferative activity against human HT-29 cells assessed as inhibition of cell proliferation at 1 uM after 4 days by Vi-Cell cell viability analyzer based method relative to control; type: functional; conditions: HT-29, 96 h; outline: as §2
[11] = Cytotoxicity against human BEAS2B cells assessed as inhibition of cell proliferation at 10 uM after 4 days by Vi-Cell cell viability analyzer based method relative to control; set-up: species or system BEAS-2B; outline: as §2
[12] = Cytotoxicity against human HEL299 cells assessed as inhibition of cell proliferation at 1 uM after 4 days by Vi-Cell cell viability analyzer based method relative to control; set-up: species or system HEL 299; outline: as §2
[13] = Cytotoxicity against human HEL299 cells assessed as inhibition of cell proliferation at 10 uM after 4 days by Vi-Cell cell viability analyzer based method relative to control; set-up: species or system HEL 299; outline: as §2
HT-29 [14] = test: cells; conditions: Homo sapiens, HT-29, 96 h, read-out: INH
Caco-2 [15] = test: cells; conditions: Homo sapiens, Caco-2, 96 h, read-out: INH
[16] = molecular target: S-adenosylmethionine synthase isoform type-2 (Homo sapiens) (UniProt P31153); test: Binding affinity to GST-tagged MAT2A (unknown origin) expressed in Escherichia coli BL21 by Western blot based pull down assay
Sequence of S-adenosylmethionine synthase isoform type-2 (Homo sapiens) (P31153 whole entry, looked up, canonical isoform): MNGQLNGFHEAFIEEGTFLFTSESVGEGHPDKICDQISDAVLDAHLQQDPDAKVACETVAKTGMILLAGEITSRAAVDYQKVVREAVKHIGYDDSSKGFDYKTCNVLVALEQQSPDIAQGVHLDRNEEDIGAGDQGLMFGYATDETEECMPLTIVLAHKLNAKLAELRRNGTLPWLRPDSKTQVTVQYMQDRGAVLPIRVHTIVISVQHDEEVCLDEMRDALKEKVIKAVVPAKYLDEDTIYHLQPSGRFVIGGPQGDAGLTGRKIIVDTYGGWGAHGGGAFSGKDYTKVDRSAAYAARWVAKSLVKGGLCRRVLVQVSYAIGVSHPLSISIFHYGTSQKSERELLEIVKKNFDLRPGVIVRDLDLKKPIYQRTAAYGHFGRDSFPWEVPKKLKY
Outline: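 Recombinant MAT2A was incubated with or without the biotinylated probe, and the complex was captured on streptavidin beads. Bound protein was eluted with 2.5 mM D-(+)-biotin, run on 10% SDS-PAGE, and detected by western blot with an anti-MAT2A antibody.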

| SMILES | inhibition at 10 µM (LS174T [4]) [%] | inhibition at 1 µM (LS174T [5]) [%] | inhibition at 0.1 µM (LS174T [6]) [%] | other results |
| --- | --- | --- | --- | --- |
| CN(C)c1ccc(C#Cc2c(F)cccc2F)cc1 | – | – | – | inhibition [1]: Active; inhibition [2]: Active; IC50 (LS174T [3]): 0.0251 µM |
| Nc1ccc2ncc(C#Cc3c(F)cccc3F)cc2c1 | 9.2 | – | – | – |
| CN(C)c1ccc(C#Cc2c(F)cccc2F)nc1 | 85.2 | 68.9 | 15.1 | – |
| CN1CCN(c2ccc(C#Cc3c(F)cccc3F)cc2)CC1 | 99.6 | 19.9 | – | – |
| Fc1cccc(F)c1C#Cc1cnc2ccccc2c1 | 90.4 | 41.7 | 0 | – |
| CN(C)c1ncc(C#Cc2c(F)cccc2F)c2ccccc12 | 97.6 | 99.5 | 81.7 | inhibition [1]: Active; inhibition at 1 µM (Caco-2 [7]): 54.5%; inhibition at 0.03 µM (LS174T [8]): 86%; inhibition [2]: Active; inhibition at 96 h, 1 µM [9]: 1.5%; inhibition at 1 µM (HT-29 [10]): 35.9%; inhibition at 96 h, 10 µM [11]: 16.2%; inhibition at 96 h, 1 µM [12]: 13.9%; inhibition at 96 h, 10 µM [13]: 11.7%; IC50 (LS174T [3]): 0.0118 µM |
| Nc1ccnc2cc(C#Cc3c(F)cccc3F)ccc12 | 97.7 | 23.6 | – | – |
| Fc1cccc(F)c1C#Cc1ccc2[nH]ncc2c1 | 82.9 | 17.6 | – | – |
| Fc1cccc(F)c1C#Cc1cnc(Cl)c2ccccc12 | 94 | 48.1 | 0.8 | – |
| Fc1cccc(F)c1C#Cc1cnc2ccccc2c1Cl | 80.4 | 51.5 | 0 | – |
| Fc1cccc(F)c1C#Cc1ccc2nccc(Cl)c2c1 | 89.7 | 43.8 | – | – |
| Fc1cccc(F)c1C#Cc1ccc2nc(Cl)ccc2c1 | 63.3 | 21.2 | – | – |
| Fc1ccc2cc(C#Cc3c(F)cccc3F)cnc2c1 | 95.1 | 69.4 | 14.8 | – |
| CN(C)c1cnc(C#Cc2c(F)cccc2F)cn1 | 91.6 | 22.9 | – | – |
| O=c1[nH]cc(F)c(=O)[nH]1 [FLUOROURACIL] | 82.3 | 6.5 | – | inhibition at 10 µM (HT-29 [14]): 82.9%; inhibition at 10 µM (Caco-2 [15]): 60.2%; inhibition at 1 µM (Caco-2 [7]): 37.7%; inhibition at 96 h, 1 µM [9]: 4.5%; inhibition at 1 µM (HT-29 [10]): 11.6%; inhibition at 96 h, 10 µM [11]: 57.5%; inhibition at 96 h, 1 µM [12]: 12.1%; inhibition at 96 h, 10 µM [13]: 64.6% |
| CN(C)c1ncc(C#Cc2c(F)cccc2F)c2ncccc12 | 85.2 | 87.9 | 59.5 | – |
| Fc1cccc(F)c1C#Cc1ccnc2cc(Cl)ccc12 | 74.3 | 36 | – | – |
| CN(C)c1ccc(C#Cc2c(F)cccc2F)cn1 | 83.6 | 77.9 | 0 | – |
| CN1CCN(c2ncc(C#Cc3c(F)cccc3F)c3ccccc23)CC1 | 100 | 23.2 | – | – |
| Fc1cccc(F)c1C#Cc1cccc2cnccc12 | 93.6 | 64.2 | – | – |
| Fc1cccc(F)c1C#Cc1ccc(N2CCOCC2)cc1 | 32.1 | 13 | – | – |
| CN(C)c1ccc2cc(C#Cc3c(F)cccc3F)ccc2n1 | 38.7 | 2 | – | – |
| Fc1cccc(F)c1C#Cc1ccc2ncccc2c1 | 80.1 | 11 | – | – |
| Fc1cccc(F)c1C#Cc1ccc2cnccc2c1 | 82.4 | 11.6 | – | – |
| Nc1ccnc2ccc(C#Cc3c(F)cccc3F)cc12 | 93.9 | 66.2 | 0 | – |
| Cn1ccc2cc(C#Cc3c(F)cccc3F)ccc21 | 95.2 | 77.7 | 3 | – |

| SMILES | inhibition at 10 µM (LS174T [4]) [%] | inhibition at 1 µM (LS174T [5]) [%] | inhibition at 0.1 µM (LS174T [6]) [%] | other results |
| --- | --- | --- | --- | --- |
| Cc1ccc(C)n1-c1ccc(C#Cc2c(F)cccc2F)cc1 | 78.8 | 20.9 | – | – |
| Fc1ccc2ccnc(C#Cc3c(F)cccc3F)c2c1 | 96.2 | 71.1 | 0 | – |
| Fc1cccc(F)c1C#Cc1ccc2ccccc2n1 | 93.8 | 67.3 | 6.1 | – |
| Cn1ncc2cc(C#Cc3c(F)cccc3F)ccc21 | 94.6 | 58.4 | 0 | – |
| Fc1cccc(F)c1C#Cc1cccc2ncccc12 | 94.7 | 43.1 | – | – |
| CNc1ncc(C#Cc2c(F)cccc2F)c2ccccc12 | 98.9 | 99.8 | 99.5 | inhibition [1]: Active; inhibition at 1 µM (Caco-2 [7]): 58.3%; inhibition at 0.03 µM (LS174T [8]): 94.5%; inhibition [2]: Active; inhibition at 96 h, 1 µM [9]: 5.8%; inhibition at 1 µM (HT-29 [10]): 76.8%; inhibition at 96 h, 10 µM [11]: 19.2%; inhibition at 96 h, 1 µM [12]: 6.3%; inhibition at 96 h, 10 µM [13]: 9.5%; IC50 (LS174T [3]): 0.0042 µM |
| Nc1ncc(C#Cc2c(F)cccc2F)c2ccccc12 | 93.1 | 86.2 | 35.5 | – |
| Fc1cccc(F)c1C#Cc1cnc2[nH]ccc2c1 | 77.9 | 17.3 | – | – |
| Fc1cccc(F)c1C#Cc1cccc2cccnc12 | 92.7 | 47.6 | – | – |
| Fc1cccc(F)c1C#Cc1ccc2cccnc2c1 | 99.4 | 90.7 | 2.9 | – |
| O=C1CCCCN1c1ccc(C#Cc2c(F)cccc2F)cc1 | 68.1 | 6.4 | – | – |
| Fc1cccc(F)c1C#Cc1ccc2cn[nH]c2c1 | 97 | 81.5 | – | – |
| Fc1cccc(F)c1C#Cc1cccc2[nH]ncc12 | 96.2 | 19.8 | – | – |
| CN(CC(=O)NCCOCCOCCNC(=O)CCCC[C@@H]1SC[C@@H]2NC(=O)N[C@@H]21)c1ccc(C#Cc2c(F)cccc2F)c2ccccc12 | – | – | – | Activity [16]: Active |
| Fc1cccc(F)c1C#Cc1cnc2c(F)cccc2c1 | 89.1 | 63.6 | 8.8 | – |
| Fc1cccc(F)c1C#Cc1ccc2[nH]ccc2c1 | 91.5 | 52.9 | – | – |
| Fc1cccc(F)c1C#Cc1cncc2ccccc12 | 87.9 | 16.5 | – | – |
| Fc1cccc(F)c1C#Cc1cc2ccccc2nc1Cl | 85.1 | 28.4 | – | – |
| Fc1cccc(F)c1C#Cc1ccnc2ccccc12 | 59 | 15.4 | – | – |
| Fc1cccc(F)c1C#Cc1ccc(-n2cccc2)cc1 | 96.7 | 77.5 | 11 | – |
| Fc1cccc(F)c1C#Cc1ccc2cncnc2c1 | 96.3 | 33.8 | – | – |
| Fc1cccc(F)c1C#Cc1ccc2c(Cl)ccnc2c1 | 70.8 | 23.1 | – | – |
| Fc1cccc(F)c1C#Cc1nccc2ccccc12 | 96.7 | 35.4 | – | – |
| Cn1ncc2ccc(C#Cc3c(F)cccc3F)cc21 | 98.1 | 85.9 | 0 | – |
| Fc1cccc(F)c1C#Cc1ccc(-n2cccc2)nc1 | 95.3 | 80.5 | 0 | – |
